Source: the RNAGym collection of RNA variant scans (doi:10.1126/science.aae0568)
Fewer inactive variants are shown than the library holds.

B1: tRNA (parent)
chain: GUUCCGUUGGCGUAAUGGUAACGCGUCUCCCUCCUAAGGAGAAGACUGCGGGUUCGAGUCCCGUACGGAACG

Variants of: B1
Assay: yeast fitness relative to wild type (ratio to wild type); higher = fitter; tRNA-Arg(CCU), competitive growth, 37 C, YPD
How it was run: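 Start and end populations of a pooled competition were compared by 100-nucleotide paired-end sequencing of gene amplicons. The Saccharomyces cerevisiae strains carried tRNA-Arg(CCU) gene variants at the native genomic locus, synthesised with a 3% per-site mutation rate at 69 sites, and competed in YPD at 37°C for 24 hours in six parallel replicates. Darwinian fitness relative to wild type was based on the change in genotype frequencies. Genotypes required ≥ 100 starting reads, and estimates < 0.5 were set to 0.5.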
G10C C27G G38C G56A showed a yeast fitness of 0.526.
In the case of G10C C27G U54C C61G, the yeast fitness is reported as ≤ 0.5.
In the case of G10C C27U A36C C61U, the yeast fitness is reported as 0.586.
G10C C27U A65C gave a yeast fitness of 0.552.
In the case of G10C C27U C66G, the yeast fitness is reported as ≤ 0.5.
Variant G10C C27U G38A C46G has a yeast fitness of 0.57.
For G10C C29A A37G U64C, the yeast fitness was ≤ 0.5.
With G10C C29A A40U C55G the yeast fitness was ≤ 0.5.
With G10C C29A A40U C55G G67C the yeast fitness was ≤ 0.5.
For G10C C29A A40U C62G, the yeast fitness was ≤ 0.5.
In the case of G10C C29A C31U G68C, the yeast fitness is reported as ≤ 0.5.
In the case of G10C C29A C46U C60G, the yeast fitness is reported as ≤ 0.5.
In the case of G10C C29A G68C, the yeast fitness is reported as ≤ 0.5.
In the case of G10C C29G A42U G58A G63A G67A, the yeast fitness is reported as ≤ 0.5.
In the case of G10C C29G A70C, the yeast fitness is reported as ≤ 0.5.
For G10C C29G G39A, the yeast fitness was ≤ 0.5.
In the case of G10C C29G G39A U64A, the yeast fitness is reported as ≤ 0.5.
With G10C C29U the yeast fitness was 0.589.
In the case of G10C C29U A43G U53G G63A, the yeast fitness is reported as 0.527.
In the case of G10C C29U A69C, the yeast fitness is reported as ≤ 0.5.
For G10C C29U C31U A45C, the yeast fitness was 0.623.
For G10C C29U C31U U54G A65U G67A, the yeast fitness was ≤ 0.5.
With G10C C29U C46A the yeast fitness was ≤ 0.5.
For G10C C29U C46A A69U, the yeast fitness was 0.59.
For G10C C29U C49G G63C, the yeast fitness was ≤ 0.5.
Work on G10C C30A yielded a yeast fitness of 0.815.
G10C C30G showed a yeast fitness of 0.507.
With G10C C30G A43U G68U the yeast fitness was ≤ 0.5.
G10C C30G C34G A57G C66U gave a yeast fitness of 0.523.
For G10C C30G U59G C66A, the yeast fitness was ≤ 0.5.
G10C C30U gave a yeast fitness of 0.733.
For G10C C30U C31A, the yeast fitness was ≤ 0.5.
With G10C C30U G51A G63A the yeast fitness was ≤ 0.5.
In the case of G10C C31A, the yeast fitness is reported as 0.577.
With G10C C31A A65C A69C the yeast fitness was ≤ 0.5.
For G10C C31G A45U G68C, the yeast fitness was ≤ 0.5.
For G10C C31G A65U, the yeast fitness was ≤ 0.5.
For G10C C31G U32C A36U A57U C60G, the yeast fitness was ≤ 0.5.
In the case of G10C C31U A57C C62A, the yeast fitness is reported as ≤ 0.5.
With G10C C31U A57C C62A A70U the yeast fitness was ≤ 0.5.
For G10C C31U U35G, the yeast fitness was ≤ 0.5.
With G10C C31U U35G C62U the yeast fitness was ≤ 0.5.
For G10C C33A A45C C55U, the yeast fitness was ≤ 0.5.
With G10C C33A G48A G58A the yeast fitness was ≤ 0.5.
With G10C C33A U35C G67C the yeast fitness was 0.675.
In the case of G10C C33G A36C, the yeast fitness is reported as ≤ 0.5.
In the case of G10C C33G A36C U64A A65C, the yeast fitness is reported as ≤ 0.5.
For G10C C33G A40U, the yeast fitness was 0.579.
In the case of G10C C33G A57G, the yeast fitness is reported as ≤ 0.5.
For G10C C33G C46G C62G, the yeast fitness was ≤ 0.5.
In the case of G10C C33G U53C C55U A70G, the yeast fitness is reported as ≤ 0.5.
For G10C C33G U64C, the yeast fitness was ≤ 0.5.
With G10C C33U A36G A43G the yeast fitness was ≤ 0.5.
In the case of G10C C33U A40C, the yeast fitness is reported as ≤ 0.5.
With G10C C33U G48C the yeast fitness was ≤ 0.5.
In the case of G10C C34A, the yeast fitness is reported as 0.504.
With G10C C34A A40G the yeast fitness was 0.631.
In the case of G10C C34A A40G A69U, the yeast fitness is reported as 0.552.
For G10C C34A C55U, the yeast fitness was ≤ 0.5.
With G10C C34A G67A the yeast fitness was ≤ 0.5.
With G10C C34G A40G the yeast fitness was ≤ 0.5.
With G10C C34G A42U A70C the yeast fitness was ≤ 0.5.
Work on G10C C34G A69U A70C yielded a yeast fitness of 0.711.
With G10C C34G C49U the yeast fitness was ≤ 0.5.
In the case of G10C C34G U54C A70U, the yeast fitness is reported as ≤ 0.5.
With G10C C34G U54C G67U the yeast fitness was ≤ 0.5.
In the case of G10C C34G U59A, the yeast fitness is reported as ≤ 0.5.
G10C C34U A40C gave a yeast fitness of 0.667.
Work on G10C C46A A69U yielded a yeast fitness of 0.615.
G10C C46G showed a yeast fitness of 0.708.
With G10C C46G G51A G52A the yeast fitness was ≤ 0.5.
For G10C C46G U54C, the yeast fitness was ≤ 0.5.
In the case of G10C C49A C62U, the yeast fitness is reported as ≤ 0.5.
G10C C49G A65G gave a yeast fitness of 0.55.
G10C C49U A69C gave a yeast fitness of 0.575.
For G10C C49U C62U, the yeast fitness was ≤ 0.5.
G10C C55A showed a yeast fitness of 0.568.
In the case of G10C C55A A65C G68A, the yeast fitness is reported as ≤ 0.5.
For G10C C55A C61U A65C G68A, the yeast fitness was ≤ 0.5.
For G10C C60A, the yeast fitness was 0.583.
Work on G10C C60A C62A yielded a yeast fitness of 0.529.
For G10C C60U, the yeast fitness was ≤ 0.5.
Work on G10C C61G yielded a yeast fitness of 0.656.
In the case of G10C C61U, the yeast fitness is reported as 0.792.
Work on G10C C66U yielded a yeast fitness of 0.577.
G10C G12A gave a yeast fitness of 0.757.
In the case of G10C G12A A15G A36U C46U, the yeast fitness is reported as ≤ 0.5.
For G10C G12A A15G A69C, the yeast fitness was ≤ 0.5.
With G10C G12A A45C the yeast fitness was 0.539.
In the case of G10C G12A C33G U47G, the yeast fitness is reported as ≤ 0.5.
In the case of G10C G12A G25C A37G, the yeast fitness is reported as ≤ 0.5.
In the case of G10C G12A U16A C30U, the yeast fitness is reported as ≤ 0.5.
In the case of G10C G12A U28C C61G C66U, the yeast fitness is reported as ≤ 0.5.
For G10C G12C, the yeast fitness was 0.645.
In the case of G10C G12C C24U C29G G68C, the yeast fitness is reported as ≤ 0.5.
G10C G12C C33U U35G showed a yeast fitness of 0.614.
With G10C G12C C33U U35G C49G the yeast fitness was ≤ 0.5.
For G10C G12C C46A, the yeast fitness was ≤ 0.5.
For G10C G12C C46G C55U G67C, the yeast fitness was ≤ 0.5.
With G10C G12C C49U G56C the yeast fitness was ≤ 0.5.
With G10C G12C C55A the yeast fitness was ≤ 0.5.
In the case of G10C G12C G17U G39A C61U A69C, the yeast fitness is reported as ≤ 0.5.
With G10C G12C G39A C61U the yeast fitness was ≤ 0.5.
With G10C G12C G39A G50A A69U the yeast fitness was ≤ 0.5.
For G10C G12U C33U U35G, the yeast fitness was ≤ 0.5.
With G10C G18A C22U G63A the yeast fitness was ≤ 0.5.
With G10C G18A C66U the yeast fitness was ≤ 0.5.
With G10C G18C A45C G56C A70C the yeast fitness was ≤ 0.5.
For G10C G18C C24U C66U, the yeast fitness was ≤ 0.5.
Work on G10C G23A A45C U54C yielded a yeast fitness of 0.58.
With G10C G23A G52C C62U the yeast fitness was 0.55.
With G10C G23A U35A A40U A42U C55G the yeast fitness was ≤ 0.5.
With G10C G23C C33G C46A C66A the yeast fitness was ≤ 0.5.
For G10C G23C G48A G52A U53C C61A, the yeast fitness was 0.52.
In the case of G10C G25A U26C C46G, the yeast fitness is reported as ≤ 0.5.
In the case of G10C G41A C66U, the yeast fitness is reported as ≤ 0.5.
In the case of G10C G41A G50C, the yeast fitness is reported as ≤ 0.5.
Work on G10C G41C yielded a yeast fitness of 0.634.
For G10C G44A, the yeast fitness was 0.699.
With G10C G44A A70C the yeast fitness was ≤ 0.5.
For G10C G44C C55G A69U, the yeast fitness was 0.59.
In the case of G10C G44C G51C, the yeast fitness is reported as ≤ 0.5.
With G10C G44C U47C G52A U53C C61U the yeast fitness was ≤ 0.5.
G10C G48A gave a yeast fitness of 0.851.
In the case of G10C G48A U54A, the yeast fitness is reported as ≤ 0.5.
In the case of G10C G48A U54A A69C, the yeast fitness is reported as ≤ 0.5.
G10C G50A C61G showed a yeast fitness of 0.554.
In the case of G10C G50A U59A, the yeast fitness is reported as ≤ 0.5.
With G10C G50A U59A G67U the yeast fitness was ≤ 0.5.
In the case of G10C G51A, the yeast fitness is reported as 0.585.
With G10C G51A G63A the yeast fitness was ≤ 0.5.
In the case of G10C G56A, the yeast fitness is reported as 0.596.
G10C G56A A70C gave a yeast fitness of 0.554.
Work on G10C G58A yielded a yeast fitness of 0.553.
Variant G10C G58C has a yeast fitness of 0.722.
In the case of G10C G58U, the yeast fitness is reported as ≤ 0.5.
In the case of G10C G63A G68C, the yeast fitness is reported as ≤ 0.5.
G10C G67U gave a yeast fitness of 0.689.
Variant G10C G68C has a yeast fitness of 0.697.
In the case of G10C U13A A14G A20G C22A C24G C62G, the yeast fitness is reported as ≤ 0.5.
With G10C U13A A14G A20G C22A C24G U32G the yeast fitness was ≤ 0.5.
For G10C U13A A21U U26C C31U A43U G58A G63C A70C, the yeast fitness was ≤ 0.5.
In the case of G10C U13A A43U C61A A70C, the yeast fitness is reported as ≤ 0.5.
In the case of G10C U13A C31A C55U, the yeast fitness is reported as ≤ 0.5.
In the case of G10C U13C G18C C27U C33G A37G C55U U64A G68C A70U, the yeast fitness is reported as ≤ 0.5.
For G10C U13C G18C C27U C33G C46A C55U U64A G68C A70U, the yeast fitness was ≤ 0.5.
G10C U13C G18C C27U C33G C55U U64A G68C A70U showed a yeast fitness of 0.593.
For G10C U13C U32G, the yeast fitness was ≤ 0.5.
G10C U13C U53C showed a yeast fitness of 0.512.
G10C U16A C30U gave a yeast fitness of 0.54.
G10C U16A C30U A57G showed a yeast fitness of 0.646.
For G10C U16C A20G, the yeast fitness was ≤ 0.5.
For G10C U16G C31A U32G C55U, the yeast fitness was ≤ 0.5.
For G10C U19A, the yeast fitness was 0.612.
In the case of G10C U19A C24U, the yeast fitness is reported as 0.531.
In the case of G10C U19C A65G A70C, the yeast fitness is reported as ≤ 0.5.
In the case of G10C U19G, the yeast fitness is reported as 0.552.
With G10C U19G C29U U54A the yeast fitness was ≤ 0.5.
In the case of G10C U26A, the yeast fitness is reported as 0.71.
In the case of G10C U26A A43G C60U C62U A70C, the yeast fitness is reported as ≤ 0.5.
For G10C U26A C31U, the yeast fitness was 0.578.
With G10C U26A C49U the yeast fitness was ≤ 0.5.
With G10C U26A C49U C55G C60G the yeast fitness was ≤ 0.5.
In the case of G10C U26A C61G A70C, the yeast fitness is reported as ≤ 0.5.
For G10C U26A G38A A40U, the yeast fitness was ≤ 0.5.
With G10C U26C A45G C49U C55G the yeast fitness was ≤ 0.5.
G10C U26C C55U showed a yeast fitness of 0.507.
